Reference: ChEMBL document CHEMBL1240415, “Design, synthesis and antimicrobial activities of some new quinoline derivatives carrying 1,2,3-triazole moiety” (2010)
≈ marks a conversion by molar mass, not a printed value.

Key:
Type in all cases: functional
Klebsiella pneumoniae = test: Antibacterial activity against recultured Klebsiella pneumoniae after 3 to 4 days by serial plate dilution method; conditions: for MIC: Klebsiella pneumoniae
How it was run: (§1)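 Serial dilutions in Mueller-Hinton broth in tubes, pH adjusted to 5.0 with phosphate buffer. Inoculated with a standardized bacterial suspension and incubated 16–18 h at 37 °C. MIC is the lowest concentration with no visible growth, tested over 6.25–100 µg/mL. Zones come from an agar well diffusion assay: compounds in DMSO are added to wells in seeded agar, DMSO control, triplicate plates, 37 °C for 3–4 days, inhibition zone diameter in mm.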

Escherichia coli = test: Antibacterial activity against Escherichia coli ATTC 25922 after 3 to 4 days by serial plate dilution method; conditions: for MIC: Escherichia coli, ATTC 25922; how it was run: as §1
Streptococcus pyogenes = test: Antibacterial activity against Streptococcus pyogenes after 3 to 4 days by serial plate dilution method; conditions: for MIC: Streptococcus pyogenes; how it was run: as §1
[1] = system: Trichophyton mentagrophytes; test: Antifungal activity against recultured Trichophyton mentagrophytes after 3 to 4 days by serial plate dilution method; conditions: for MIC: Trichophyton mentagrophytes
How it was run: (§2)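 Sabouraud agar made from peptone, glucose and agar in water, pH 5.7. Fungal spores suspended in normal saline and used to lawn the plates, which were dried 1 h at 37 °C. Wells punched and compounds added in DMSO, with a DMSO solvent control. Triplicate plates held at 37 °C for 3–4 days. Read-out is inhibition zone diameter.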

Talaromyces marneffei = test: Antifungal activity against recultured Penicillium marneffei after 3 to 4 days by serial plate dilution method; conditions: for MIC: Talaromyces marneffei; how it was run: as §2
Pseudomonas aeruginosa = test: Antibacterial activity against Pseudomonas aeruginosa ATCC 27853 after 3 to 4 days by serial plate dilution method; conditions: for MIC: Pseudomonas aeruginosa, ATCC 27853; how it was run: as §1
Candida albicans = test: Antifungal activity against Candida albicans after 3 to 4 days by serial plate dilution method; conditions: for MIC: Candida albicans; how it was run: as §2
Staphylococcus aureus = test: Antibacterial activity against Staphylococcus aureus ATTC 25923 after 3 to 4 days by serial plate dilution method; conditions: for MIC: Staphylococcus aureus, ATTC 25923; how it was run: as §1
Aspergillus flavus = test: Antifungal activity against Aspergillus flavus NCIM 524 after 3 to 4 days by serial plate dilution method; conditions: for MIC: Aspergillus flavus, NCIM 524; how it was run: as §2
Aspergillus fumigatus = test: Antifungal activity against Aspergillus fumigatus NCIM 902 after 3 to 4 days by serial plate dilution method; conditions: for MIC: Aspergillus fumigatus, NCIM 902; how it was run: as §2

MIC (Klebsiella pneumoniae) | MIC (Escherichia coli) | MIC (Streptococcus pyogenes) | MIC [1] | MIC (Talaromyces marneffei) | MIC (Pseudomonas aeruginosa) | MIC (Candida albicans) | MIC (Staphylococcus aureus) | MIC (Aspergillus flavus) | MIC (Aspergillus fumigatus) | Structure (SMILES) | diameter of the inhibition zone (DIZ) (Klebsiella pneumoniae) | diameter of the inhibition zone (DIZ) (Escherichia coli) | diameter of the inhibition zone (DIZ) (Streptococcus pyogenes) | diameter of the inhibition zone (DIZ) [1] | diameter of the inhibition zone (DIZ) (Talaromyces marneffei) | diameter of the inhibition zone (DIZ) (Pseudomonas aeruginosa) | diameter of the inhibition zone (DIZ) (Candida albicans) | diameter of the inhibition zone (DIZ) (Staphylococcus aureus) | diameter of the inhibition zone (DIZ) (Aspergillus flavus) | diameter of the inhibition zone (DIZ) (Aspergillus fumigatus)
6.25 µg/mL (≈ 17.6 µM) | 6.25 µg/mL (≈ 17.6 µM) | 6.25 µg/mL (≈ 17.6 µM) | 6.25 µg/mL (≈ 17.6 µM) | 6.25 µg/mL (≈ 17.6 µM) | 6.25 µg/mL (≈ 17.6 µM) | 6.25 µg/mL (≈ 17.6 µM) | 6.25 µg/mL (≈ 17.6 µM) | 6.25 µg/mL (≈ 17.6 µM) | 6.25 µg/mL (≈ 17.6 µM) | COc1ccc2nc(C)cc(-n3cc(CN(C)CCN(C)C)nn3)c2c1 | 14 mm | 14 mm | 16 mm | 14 mm | 16 mm | 14 mm | 12 mm | 14 mm | 16 mm | 14 mm
6.25 µg/mL (≈ 17.6 µM) | 6.25 µg/mL (≈ 17.6 µM) | 6.25 µg/mL (≈ 17.6 µM) | 6.25 µg/mL (≈ 17.6 µM) | 6.25 µg/mL (≈ 17.6 µM) | 6.25 µg/mL (≈ 17.6 µM) | 6.25 µg/mL (≈ 17.6 µM) | 6.25 µg/mL (≈ 17.6 µM) | 6.25 µg/mL (≈ 17.6 µM) | 6.25 µg/mL (≈ 17.6 µM) | COc1ccc2nc(C)cc(-n3cc(CNCCCN(C)C)nn3)c2c1 | 12 mm | 10 mm | 14 mm | 12 mm | 14 mm | 12 mm | 14 mm | 14 mm | 14 mm | 16 mm
12.5 µg/mL (≈ 35.6 µM) | 12.5 µg/mL (≈ 35.6 µM) | 12.5 µg/mL (≈ 35.6 µM) | 25 µg/mL (≈ 71.1 µM) | 12.5 µg/mL (≈ 35.6 µM) | 12.5 µg/mL (≈ 35.6 µM) | 12.5 µg/mL (≈ 35.6 µM) | 25 µg/mL (≈ 71.1 µM) | 12.5 µg/mL (≈ 35.6 µM) | 25 µg/mL (≈ 71.1 µM) | COc1ccc2nc(C)cc(-n3cc(CNC4CCCCC4)nn3)c2c1 | 10 mm | 10 mm | 12 mm | <10 mm | 10 mm | 11 mm | 11 mm | <10 mm | 12 mm | <10 mm
6.25 µg/mL (≈ 18.4 µM) | 6.25 µg/mL (≈ 18.4 µM) | 6.25 µg/mL (≈ 18.4 µM) | 6.25 µg/mL (≈ 18.4 µM) | 6.25 µg/mL (≈ 18.4 µM) | 6.25 µg/mL (≈ 18.4 µM) | 6.25 µg/mL (≈ 18.4 µM) | 6.25 µg/mL (≈ 18.4 µM) | 6.25 µg/mL (≈ 18.4 µM) | 6.25 µg/mL (≈ 18.4 µM) | COc1ccc2nc(C)cc(-n3cc(CN4CCOCC4)nn3)c2c1 | 14 mm | 16 mm | 16 mm | 12 mm | 12 mm | 14 mm | 14 mm | 16 mm | 16 mm | 18 mm
50 µg/mL (≈ 137 µM) | 50 µg/mL (≈ 137 µM) | 50 µg/mL (≈ 137 µM) | 50 µg/mL (≈ 137 µM) | 50 µg/mL (≈ 137 µM) | 50 µg/mL (≈ 137 µM) | 50 µg/mL (≈ 137 µM) | 50 µg/mL (≈ 137 µM) | 50 µg/mL (≈ 137 µM) | 50 µg/mL (≈ 137 µM) | COc1ccc2nc(C)cc(-n3cc(CN(C)C4CCCCC4)nn3)c2c1 | <10 mm | <10 mm | <10 mm | <10 mm | <10 mm | <10 mm | <10 mm | <10 mm | <10 mm | <10 mm
12.5 µg/mL (≈ 30.2 µM) | 12.5 µg/mL (≈ 30.2 µM) | 12.5 µg/mL (≈ 30.2 µM) | 6.25 µg/mL (≈ 15.1 µM) | 6.25 µg/mL (≈ 15.1 µM) | 12.5 µg/mL (≈ 30.2 µM) | 6.25 µg/mL (≈ 15.1 µM) | 6.25 µg/mL (≈ 15.1 µM) | 6.25 µg/mL (≈ 15.1 µM) | 6.25 µg/mL (≈ 15.1 µM) | COc1ccc2nc(C)cc(-n3cc(CN4CCN(c5ccccc5)CC4)nn3)c2c1 | 12 mm | 12 mm | 10 mm | 16 mm | 16 mm | 12 mm | 12 mm | 10 mm | 14 mm | 16 mm
12.5 µg/mL (≈ 29.6 µM) | 12.5 µg/mL (≈ 29.6 µM) | 12.5 µg/mL (≈ 29.6 µM) | 50 µg/mL (≈ 118 µM) | 50 µg/mL (≈ 118 µM) | 12.5 µg/mL (≈ 29.6 µM) | 50 µg/mL (≈ 118 µM) | 12.5 µg/mL (≈ 29.6 µM) | 12.5 µg/mL (≈ 29.6 µM) | 50 µg/mL (≈ 118 µM) | COc1ccc2nc(C)cc(-n3cc(CN4CCC(N5CCOCC5)CC4)nn3)c2c1 | 11 mm | 11 mm | 12 mm | <10 mm | <10 mm | 10 mm | <10 mm | 10 mm | 11 mm | <10 mm
6.25 µg/mL (≈ 16.4 µM) | 6.25 µg/mL (≈ 16.4 µM) | 6.25 µg/mL (≈ 16.4 µM) | 6.25 µg/mL (≈ 16.4 µM) | 6.25 µg/mL (≈ 16.4 µM) | 6.25 µg/mL (≈ 16.4 µM) | 6.25 µg/mL (≈ 16.4 µM) | 6.25 µg/mL (≈ 16.4 µM) | 6.25 µg/mL (≈ 16.4 µM) | 6.25 µg/mL (≈ 16.4 µM) | COc1ccc2nc(C)cc(-n3cc(CN4CCN(C(C)C)CC4)nn3)c2c1 | 16 mm | 20 mm | 16 mm | 16 mm | 14 mm | 14 mm | 14 mm | 18 mm | 16 mm | 18 mm
12.5 µg/mL (≈ 38.4 µM) | 6.25 µg/mL (≈ 19.2 µM) | 12.5 µg/mL (≈ 38.4 µM) | 25 µg/mL (≈ 76.8 µM) | 12.5 µg/mL (≈ 38.4 µM) | 12.5 µg/mL (≈ 38.4 µM) | 12.5 µg/mL (≈ 38.4 µM) | 12.5 µg/mL (≈ 38.4 µM) | 12.5 µg/mL (≈ 38.4 µM) | 25 µg/mL (≈ 76.8 µM) | CCC(C)NCc1cn(-c2cc(C)nc3ccc(OC)cc23)nn1 (configuration not stated) | 11 mm | 14 mm | 12 mm | <10 mm | 10 mm | 10 mm | 11 mm | 10 mm | 11 mm | <10 mm
– | – | – | 3.12 µg/mL | 6.25 µg/mL | – | 6.25 µg/mL | – | 3.12 µg/mL | 6.25 µg/mL | Cc1cc(C2CCCCC2)n(O)c(=O)c1.NCCO [CICLOPIROX OLAMINE] | – | – | – | 27 mm | 20 mm | – | 20 mm | – | 25 mm | 25 mm

Structure (SMILES) | MIC (Klebsiella pneumoniae) | MIC (Escherichia coli) | MIC (Streptococcus pyogenes) | MIC [1] | MIC (Talaromyces marneffei) | MIC (Pseudomonas aeruginosa) | MIC (Candida albicans) | MIC (Staphylococcus aureus) | MIC (Aspergillus flavus) | MIC (Aspergillus fumigatus) | diameter of the inhibition zone (DIZ) (Klebsiella pneumoniae) | diameter of the inhibition zone (DIZ) (Escherichia coli) | diameter of the inhibition zone (DIZ) (Streptococcus pyogenes) | diameter of the inhibition zone (DIZ) [1] | diameter of the inhibition zone (DIZ) (Talaromyces marneffei) | diameter of the inhibition zone (DIZ) (Pseudomonas aeruginosa) | diameter of the inhibition zone (DIZ) (Candida albicans) | diameter of the inhibition zone (DIZ) (Staphylococcus aureus) | diameter of the inhibition zone (DIZ) (Aspergillus flavus) | diameter of the inhibition zone (DIZ) (Aspergillus fumigatus)
O=C(O)c1cn(C2CC2)c2cc(N3CCNCC3)c(F)cc2c1=O [CIPROFLOXACIN] | 6.25 µg/mL (≈ 18.9 µM) | – | 6.25 µg/mL (≈ 18.9 µM) | – | – | – | – | – | – | – | 23 mm | 30 mm | 25 mm | – | – | 16 mm | – | 22 mm | – | –
